Data as given in ChEMBL document CHEMBL1800022, “Structure-activity relationships of a series of analogues of the RFamide-related peptide 26RFa” (J Med Chem, 2011).
Activity calls are given as the source filed them. No cut-off for these calls is given here. Residues, ends and D or L forms follow the SMILES beside them. *: point of attachment. NHBn = c1ccc(CN*)cc1

Columns and labels:
[1] = target: T1, Pyroglutamylated RF-amide peptide receptor (Homo sapiens) (UniProt Q96P65); assay: Antagonist activity at DYKDDDDK-flagged human GPR103 receptor expressed in CHO-K1 cells co-expressing G-protein alpha16 assessed as inhibition of 26RFa-induced calcium mobilization after 2 mins by fluorometric analysis; type: functional, cell-based
T1 sequence (whole entry): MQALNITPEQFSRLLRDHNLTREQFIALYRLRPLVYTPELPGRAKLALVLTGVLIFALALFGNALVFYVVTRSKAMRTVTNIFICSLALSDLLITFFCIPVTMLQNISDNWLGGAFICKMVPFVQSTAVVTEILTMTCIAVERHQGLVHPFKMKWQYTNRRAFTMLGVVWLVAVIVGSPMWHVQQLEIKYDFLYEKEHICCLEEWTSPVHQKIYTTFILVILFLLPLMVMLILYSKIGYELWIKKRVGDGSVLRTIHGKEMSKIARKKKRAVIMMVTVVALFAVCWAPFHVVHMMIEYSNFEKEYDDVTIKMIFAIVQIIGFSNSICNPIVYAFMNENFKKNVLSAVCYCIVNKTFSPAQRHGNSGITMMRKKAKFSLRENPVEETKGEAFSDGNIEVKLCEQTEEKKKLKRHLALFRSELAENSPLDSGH
How it was run: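 Same Gα16/flag-hGPR103 CHO-K1 cells, Fluo-4AM loading and HBSS/probenecid/HEPES buffer. Triplicates; IC50 reported as mean ± SEM of at least three experiments.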

[2] = target: T1, Pyroglutamylated RF-amide peptide receptor (Homo sapiens); assay: Agonist activity at DYKDDDDK-flagged human GPR103 receptor expressed in CHO-K1 cells co-expressing G-protein alpha16 assessed as stimulation of calcium mobilization at 10' -12 to 10^-5 M after 2 mins by fluorometric analysis; type: functional, cell-based
How it was run: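 CHO-K1 cells stably expressing Gα16 and C-terminally flag-tagged human GPR103 (Geneticin-selected), plated at 40 000 cells/well 24 h before assay. Loaded with 2 μM Fluo-4AM for 1 h, washed, then 30 min in HBSS with 2.5 mM probenecid and 5 mM HEPES. Peptides added at 10^-12 to 10^-5 M final and fluorescence read for 2 min. Triplicates; EC50 from sigmoidal variable-slope fit, at least three experiments.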

| SMILES | inhibition [1] | Activity [2] |
| --- | --- | --- |
| C[C@H](NC(=O)[C@H](CO)NC(=O)[C@H](Cc1ccccc1)NC(=O)CNC(=O)CN)C(=O)N[C@@H](CCCNC(=N)N)C(=O)N[C@@H](Cc1ccccc1)C(N)=O (H-GGFSARF-NH2) | inactive | inactive |
| N=C(N)NCCC[C@H](NC(=O)[C@H](Cc1ccccc1)NC(=O)[C@H](CO)NC(=O)[C@H](Cc1ccccc1)NC(=O)CNC(=O)CN)C(=O)N[C@H](Cc1ccccc1)C(N)=O | inactive | inactive |
| N=C(N)NCCC[C@H](NC(=O)[C@@H](Cc1ccccc1)NC(=O)[C@H](CO)NC(=O)[C@H](Cc1ccccc1)NC(=O)CNC(=O)CN)C(=O)N[C@@H](Cc1ccccc1)C(N)=O | inactive | inactive |
| N=C(N)NCCC[C@@H](NC(=O)[C@H](Cc1ccccc1)NC(=O)[C@H](CO)NC(=O)[C@H](Cc1ccccc1)NC(=O)CNC(=O)CN)C(=O)N[C@@H](Cc1ccccc1)C(N)=O | inactive | inactive |
| CC(C)C[C@H](NC(=O)[C@H](CC(N)=O)NC(=O)CNC(=O)[C@H](CC(C)C)NC(=O)[C@@H]1CCCN1C(=O)CNC(=O)[C@H](CO)NC(=O)[C@@H](N)[C@@H](C)O)C(=O)N[C@@H](C)C(=O)N[C@@H](CCC(=O)O)C(=O)N[C@@H](CCC(=O)O)C(=O)N[C@@H](CC(C)C)C(=O)N[C@@H](CC(N)=O)C(=O)NCC(=O)N[C@@H](Cc1ccc(O)cc1)C(=O)N[C@@H](CO)C(N)=O (H-TSGPLGNLAEELNGYS-NH2) | inactive | inactive |
| C[C@H](NC(=O)[C@H](Cc1ccccc1)NC(=O)[C@H](CO)NC(=O)[C@H](Cc1ccccc1)NC(=O)CNC(=O)CN)C(=O)N[C@@H](Cc1ccccc1)C(N)=O (H-GGFSFAF-NH2) | inactive | inactive |
| N=C(N)NCCC[C@H](NC(=O)[C@H](Cc1ccccc1)NC(=O)[C@H](CO)NC(=O)[C@H](Cc1ccccc1)NC(=O)CNC(=O)CN)C(=O)N[C@@H](Cc1ccccc1)C(=O)NCc1ccccc1 (H-GGFSFRF-NHBn) | inactive | inactive |
| CC(C)C[C@H](NC(=O)[C@H](CCC(=O)O)NC(=O)[C@H](CCC(=O)O)NC(=O)[C@H](C)NC(=O)[C@@H](N)CC(C)C)C(=O)N[C@@H](CC(N)=O)C(=O)NCC(=O)N[C@@H](Cc1ccc(O)cc1)C(=O)N[C@@H](CO)C(N)=O (H-LAEELNGYS-NH2) | inactive | inactive |
| CC(C)C[C@H](NC(=O)[C@@H]1CCCN1)C(=O)NCC(=O)N[C@@H](CC(N)=O)C(=O)N[C@@H](CC(C)C)C(=O)N[C@@H](C)C(=O)N[C@@H](CCC(=O)O)C(=O)N[C@@H](CCC(=O)O)C(=O)N[C@@H](CC(C)C)C(=O)N[C@@H](CC(N)=O)C(=O)NCC(=O)N[C@@H](Cc1ccc(O)cc1)C(=O)N[C@@H](CO)C(=O)N[C@@H](CCCNC(=N)N)C(N)=O (H-PLGNLAEELNGYSR-NH2) | inactive | inactive |
| N=C(N)NCCC[C@H](NC(=O)[C@H](Cc1ccccc1)NC(=O)[C@H](CO)NC(=O)[C@@H](Cc1ccccc1)NC(=O)CNC(=O)CN)C(=O)N[C@@H](Cc1ccccc1)C(N)=O | inactive | inactive |
